From ChEMBL document CHEMBL1129396, “2-amino-4-oxo-5-substituted-pyrrolo[2,3-d]pyrimidines as nonclassical antifolate inhibitors of thymidylate synthase” (J Med Chem, 1996)

Legend:
[1] = target: Thymidylate synthase (Escherichia coli) (UniProt C3SWJ7); assay: Percent inhibition of Thymidylate synthase in Escherichia coli; settings: concentration not given here
[2] = target: T1, Thymidylate synthase (Lactobacillus casei) (UniProt P00469); assay: Percent inhibition of Thymidylate synthase in Lactobacillus casei; settings: Lacticaseibacillus casei; concentration not given here
T1 sequence (whole entry): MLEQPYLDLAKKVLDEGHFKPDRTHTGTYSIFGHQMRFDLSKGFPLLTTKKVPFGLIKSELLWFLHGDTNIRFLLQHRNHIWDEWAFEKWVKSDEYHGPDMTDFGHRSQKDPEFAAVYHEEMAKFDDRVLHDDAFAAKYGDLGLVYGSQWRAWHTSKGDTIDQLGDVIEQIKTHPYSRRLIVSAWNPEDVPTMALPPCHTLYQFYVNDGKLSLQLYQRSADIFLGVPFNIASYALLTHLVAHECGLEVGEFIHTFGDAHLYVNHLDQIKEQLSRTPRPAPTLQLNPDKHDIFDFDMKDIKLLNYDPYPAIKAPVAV

[3] = tested on: Squamous carcinoma cell line; assay: Growth inhibition of the FaDu Human Squamous Cell carcinoma cell line; assay type: functional, cell-based
[4] = target: Thymidylate synthase (Escherichia coli, UniProt C3SWJ7); assay: The inhibitory concentration of compound was evaluated on Escherichia coli Thymidylate synthase
Chain of Thymidylate synthase (Escherichia coli, UniProt C3SWJ7) (C3SWJ7 whole entry): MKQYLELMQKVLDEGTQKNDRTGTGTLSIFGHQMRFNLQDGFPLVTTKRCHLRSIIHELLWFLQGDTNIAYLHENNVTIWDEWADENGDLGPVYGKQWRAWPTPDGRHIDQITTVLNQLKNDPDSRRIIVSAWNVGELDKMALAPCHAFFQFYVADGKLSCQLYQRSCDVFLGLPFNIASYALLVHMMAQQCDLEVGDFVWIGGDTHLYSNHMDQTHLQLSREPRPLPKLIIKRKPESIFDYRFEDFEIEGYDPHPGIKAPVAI

[5] = target: T2, Thymidylate synthase (Lactobacillus casei, UniProt P00469); assay: The inhibitory concentration of compound was evaluated on Lactobacillus casei Thymidylate synthase; set-up: species or system Lacticaseibacillus casei
T2 sequence (P00469 whole entry): T1 sequence (whole entry)

[6] = target: Thymidylate synthase (Homo sapiens, UniProt P04818); assay: The inhibitory concentration of compound was evaluated on Human Thymidylate synthase
Chain of Thymidylate synthase (Homo sapiens, UniProt P04818) (P04818 whole entry): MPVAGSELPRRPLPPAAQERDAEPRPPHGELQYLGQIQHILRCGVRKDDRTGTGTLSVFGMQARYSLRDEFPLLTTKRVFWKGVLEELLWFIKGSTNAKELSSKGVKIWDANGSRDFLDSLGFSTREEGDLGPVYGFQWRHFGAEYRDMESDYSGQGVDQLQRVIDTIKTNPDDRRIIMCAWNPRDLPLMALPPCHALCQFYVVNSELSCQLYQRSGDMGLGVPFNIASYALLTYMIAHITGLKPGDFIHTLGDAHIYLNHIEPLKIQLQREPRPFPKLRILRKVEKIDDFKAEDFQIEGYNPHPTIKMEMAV

[7] = target: T3, Bifunctional dihydrofolate reductase-thymidylate synthase (Toxoplasma gondii, UniProt Q07422); assay: The inhibitory concentration of compound against Dihydrofolate reductases on Toxoplasma gondii
T3 sequence (Q07422 whole entry): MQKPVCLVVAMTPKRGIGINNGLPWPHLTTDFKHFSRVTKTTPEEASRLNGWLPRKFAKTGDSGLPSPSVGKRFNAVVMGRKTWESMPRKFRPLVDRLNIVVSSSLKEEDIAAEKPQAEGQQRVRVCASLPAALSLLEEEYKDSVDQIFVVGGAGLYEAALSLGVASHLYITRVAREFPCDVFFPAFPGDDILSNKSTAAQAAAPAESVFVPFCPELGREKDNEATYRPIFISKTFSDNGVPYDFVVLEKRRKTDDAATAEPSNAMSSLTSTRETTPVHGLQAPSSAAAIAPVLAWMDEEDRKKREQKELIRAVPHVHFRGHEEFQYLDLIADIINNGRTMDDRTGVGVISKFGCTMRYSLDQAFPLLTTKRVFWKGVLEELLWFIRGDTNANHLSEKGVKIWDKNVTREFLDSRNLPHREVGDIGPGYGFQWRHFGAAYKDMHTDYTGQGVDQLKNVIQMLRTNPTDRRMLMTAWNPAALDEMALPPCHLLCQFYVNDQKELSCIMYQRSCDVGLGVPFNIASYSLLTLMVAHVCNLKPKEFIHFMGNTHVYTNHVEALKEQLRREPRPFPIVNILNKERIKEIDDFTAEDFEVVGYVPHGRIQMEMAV
Outline: (§1)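 Run at 37 °C with 90 µM dihydrofolic acid as substrate and 119 µM NADPH as cofactor, in the presence of 150 mM KCl.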

[8] = target: T4, Dihydrofolate reductase (Rattus norvegicus, UniProt Q920D2); assay: The inhibitory concentration of compound against Dihydrofolate reductases on rat liver; outline: as §1
T4 sequence (Q920D2 whole entry): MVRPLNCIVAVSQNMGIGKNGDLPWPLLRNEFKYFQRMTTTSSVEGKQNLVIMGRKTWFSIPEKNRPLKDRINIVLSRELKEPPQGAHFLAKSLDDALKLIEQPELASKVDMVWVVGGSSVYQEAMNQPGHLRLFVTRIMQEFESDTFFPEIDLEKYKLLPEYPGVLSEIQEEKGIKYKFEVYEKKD

[9] = target: T4, Dihydrofolate reductase; assay: The inhibitory concentration of compound against Dihydrofolate reductases on rat liver (rl); assay type: tissue-based; outline: as §1

Chain of Thymidylate synthase (Escherichia coli) (C3SWJ7 1-264): as the sequence (C3SWJ7 whole entry) above

inhibition [1] [%]	EC50 [3] [µM]	IC50 [4] [µM]	IC50 [5] [µM]	IC50 [6] [µM]	IC50 [8] [µM]	Compound	IC50 [7] [µM]	also measured
36	–	–	–	–	–	Cc1[nH]c2nc(N)nc(O)c2c1Sc1ccc2ccccc2c1	–	inhibition [2]: 32%
30	> 10	–	–	–	–	COc1ccc(Sc2c(C)[nH]c3nc(N)nc(O)c23)cc1OC	–	–
–	–	> 29	100	0.34	–	Cc1[nH]c2nc(N)nc(O)c2c1Sc1ccncc1	–	–
–	–	–	–	–	> 20	Cc1[nH]c2nc(N)[nH]c(=O)c2c1Sc1ccc(Cl)c(Cl)c1	11.7	–

Continued, molecule first:

Compound	inhibition [1] [%]	EC50 [3] [µM]	IC50 [4] [µM]	IC50 [5] [µM]	IC50 [6] [µM]	IC50 [8] [µM]	IC50 [7] [µM]	also measured
COc1ccc(Sc2c(C)[nH]c3nc(N)[nH]c(=O)c23)cc1OC	–	–	–	–	–	> 21	20	–
Cc1[nH]c2nc(N)[nH]c(=O)c2c1Sc1ccc([N+](=O)[O-])cc1	–	1.5	–	–	–	7470	244	–
Cc1[nH]c2nc(N)[nH]c(=O)c2c1Sc1ccc2ccccc2c1	–	–	> 25	> 25	2	–	–	–
Cc1[nH]c2nc(N)nc(O)c2c1Sc1ccccc1	30	> 10	> 30	> 30	30	–	–	–
CN(Cc1ccc(S(=O)(=O)N2CCOCC2)cc1)c1ccc2c3c(cccc13)C(N)=N2	–	1	–	–	–	–	–	–
Cc1[nH]c2nc(N)nc(O)c2c1Sc1ccc(Cl)cc1	–	6.7	–	–	–	–	3.1	IC50 [9]: 24.6 µM
